Test results reported in ChEMBL document CHEMBL3232996, “Synthesis and biological evaluation of novel (123)I-labeled 4-(4-iodophenyl)butanoyl-L-prolyl-(2S)-pyrrolidines for imaging prolyl oligopeptidase in vivo” (Eur J Med Chem, 2014).

Experiments:
[1] = tested on: Mus musculus; assay: Retention time in C57Bl/6JRccHsd mouse plasma at 3.6 MBq, iv measured at 20 mins by HPLC analysis; format: ADME, organism-based
Summary of the method: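 Male mice given 3.6 MBq i.v.; cardiac plasma deproteinized with acetonitrile, supernatant run on C18 radio-HPLC gradient, 0.65 min fractions gamma-counted, activity expressed as cpm/total cpm.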

[2] = tested on: Brain; assay: Biodistribution in C57Bl/6JRccHsd mouse brain at 2.86 +/- 1.26 MBq, iv measured at 40 mins by SPECT analysis; format: ADME, organism-based; conditions: in vivo
Summary of the method: (§1)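 Organs excised at 5, 20, 40, 80 or 160 min and radioactivity gamma-counted as %ID/g (brain also as %ID). Blocking groups received KYP-2047 (50 µmol/kg, 10 mL/kg, 1% DMSO in 0.9% NaCl) i.p. 10 min before tracer. Mean ± SD, n = 2–4 per time point. Blocking compared by two-tailed Student's t test.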

[3] = Drug uptake in iv dosed C57Bl/6JRccHsd mouse blood cells measured at 160 mins post dose pretreated with 50 umol/kg, ip prolyl oligopeptidase inhibitor KYP-2047 10 mins before compound dosing by SPECT analysis; format: ADME, organism-based; conditions: in vivo
Summary of the method: (§2)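 Mice got tracer i.v., some after i.p. KYP-2047 (50 µmol/kg) 10 min before. Cardiac blood was collected at 20, 40, 80 or 160 min and spun 5 min at 2000 g into cells and plasma. Plasma was precipitated with acetonitrile and pellet and supernatant were gamma-counted. Activity in cells, protein-bound and free plasma is given as % of total blood activity, n = 3.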

[4] = tested on: Blood; assay: Biodistribution in C57Bl/6JRccHsd mouse blood at 2.86 +/- 1.26 MBq, iv measured at 80 mins by SPECT analysis; format: ADME, organism-based; conditions: in vivo; summary of the method: as §1
[5] = tested on: Heart; assay: Biodistribution in C57Bl/6JRccHsd mouse heart at 2.86 +/- 1.26 MBq, iv measured at 80 mins by SPECT analysis; format: ADME, organism-based; conditions: in vivo; summary of the method: as §1
[6] = tested on: Brain; assay: Biodistribution in C57Bl/6JRccHsd mouse brain at 2.86 +/- 1.26 MBq, iv measured at 80 mins post dose pretreated with 50 umol/kg, ip prolyl oligopeptidase inhibitor KYP-2047 10 mins before compound dosing by SPECT analysis; format: ADME, organism-based; conditions: in vivo; summary of the method: as §1
[7] = tested on: Lung; assay: Biodistribution in C57Bl/6JRccHsd mouse lung at 2.86 +/- 1.26 MBq, iv measured at 80 mins by SPECT analysis; format: ADME, organism-based; conditions: in vivo; summary of the method: as §1
[8] = tested on: Mus musculus; assay: Biodistribution in C57Bl/6JRccHsd mouse tongue at 2.86 +/- 1.26 MBq, iv measured at 80 mins post dose pretreated with 50 umol/kg, ip prolyl oligopeptidase inhibitor KYP-2047 10 mins before compound dosing by SPECT analysis; format: ADME, organism-based; conditions: in vivo; summary of the method: as §1
[9] = tested on: Liver; assay: Biodistribution in C57Bl/6JRccHsd mouse liver at 2.86 +/- 1.26 MBq, iv measured at 80 mins by SPECT analysis; format: ADME, organism-based; conditions: in vivo; summary of the method: as §1
[10] = Biodistribution in left brain hemisphere of iv dosed C57BL/6JRccHsd mouse LPS-induced acute neuroinflammation model dosed 24 hrs after LPS challenge and measured at 80 mins post dose; format: ADME, organism-based; conditions: read-out: Drug uptake
Summary of the method: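 Male mice under isoflurane got a stereotaxic LPS injection (E. coli 055:B5) into the left striatum, with buprenorphine 0.1 mg/kg s.c. for post-operative pain. The right hemisphere served as intact control. Tracer was given i.v. 24 h later. Left and right hemisphere and whole-brain radioactivity were measured 80 min post injection as %ID/g or %ID, n = 3.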

[11] = tested on: Plasma; assay: Stability in human plasma at 2.5 MBq/ml up to 120 mins by HPLC analysis; format: ADME, cell-free; conditions: 2 h
[12] = tested on: Blood; assay: Biodistribution in C57Bl/6JRccHsd mouse blood at 2.86 +/- 1.26 MBq, iv measured at 80 mins post dose pretreated with 50 umol/kg, ip prolyl oligopeptidase inhibitor KYP-2047 10 mins before compound dosing by SPECT analysis; format: ADME, organism-based; conditions: in vivo; summary of the method: as §1
[13] = tested on: Blood; assay: Biodistribution in C57Bl/6JRccHsd mouse blood at 2.86 +/- 1.26 MBq, iv measured at 20 mins by SPECT analysis; format: ADME, organism-based; conditions: in vivo; summary of the method: as §1
[14] = tested on: Muscle tissue; assay: Biodistribution in C57Bl/6JRccHsd mouse muscle at 2.86 +/- 1.26 MBq, iv measured at 80 mins by SPECT analysis; format: ADME, organism-based; conditions: in vivo; summary of the method: as §1
[15] = tested on: Kidney; assay: Biodistribution in C57Bl/6JRccHsd mouse kidney at 2.86 +/- 1.26 MBq, iv measured at 80 mins post dose pretreated with 50 umol/kg, ip prolyl oligopeptidase inhibitor KYP-2047 10 mins before compound dosing by SPECT analysis; format: ADME, organism-based; conditions: in vivo; summary of the method: as §1
[16] = tested on: Mus musculus; assay: Drug metabolism in C57Bl/6JRccHsd mouse plasma assessed as retention time of radioactive metabolite at 3.6 MBq, iv measured at 20 mins by HPLC analysis; format: ADME, organism-based
Summary of the method: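 Male mice received 3.6 MBq tracer via tail vein. Cardiac blood was taken on heparin and centrifuged. Plasma was deproteinized with acetonitrile (1.5× plasma volume) and the supernatant run on reverse-phase C18 gradient HPLC. Fractions of 0.65 min were gamma-counted. Metabolite retention time was read from the 20 min sample.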

[17] = tested on: Mus musculus; assay: Biodistribution in C57Bl/6JRccHsd mouse salivary gland at 2.86 +/- 1.26 MBq, iv measured at 80 mins by SPECT analysis; format: ADME, organism-based; conditions: in vivo; summary of the method: as §1
[18] = tested on: Blood; assay: Biodistribution in C57Bl/6JRccHsd mouse blood at 2.86 +/- 1.26 MBq, iv measured at 40 mins post dose pretreated with 50 umol/kg, ip prolyl oligopeptidase inhibitor KYP-2047 10 mins before compound dosing by SPECT analysis; format: ADME, organism-based; conditions: in vivo; summary of the method: as §1
[19] = Fraction unbound in iv dosed C57Bl/6JRccHsd mouse plasma measured at 80 mins; format: ADME, organism-based
Summary of the method: (§3)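 Male mice given 3.6 MBq tracer i.v. via lateral tail vein; blocking groups got POP inhibitor i.p. (50 µmol/kg, 10 mL/kg, 1% DMSO in 0.9% NaCl) 10 min before. Heparinized cardiac blood on ice, gamma-counted, spun 5 min at 2000 g; plasma counted, precipitated with 1.5 volumes acetonitrile, respun; cell-bound, protein-bound and free fractions expressed as % of blood activity; n = 3.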

[20] = tested on: Blood; assay: Biodistribution in C57Bl/6JRccHsd mouse blood at 2.86 +/- 1.26 MBq, iv measured at 40 mins by SPECT analysis; format: ADME, organism-based; conditions: in vivo; summary of the method: as §1
[21] = Plasma protein binding in human at 2.5 MBq/ml after 2 hrs by HPLC analysis; format: ADME, cell-free; conditions: read-out: PPB (converted)
[22] = Octanol-phosphate buffer partition coefficient, log P of the compound by shake-flask method; format: physicochemical
Summary of the method: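 Tracer (700 kBq, in 1% DMSO/0.9% NaCl) shaken 3 min between n-octanol and 0.02 M phosphate buffer pH 7.4; octanol phase split into four tubes, re-extracted with equal buffer 10 min, centrifuged 5 min at 1000 g; log of octanol/buffer cpm per mL ratio, mean ± SD of four replicates.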

[23] = tested on: Mus musculus; assay: Biodistribution in gastrocnemius muscle of iv dosed C57BL/6JRccHsd mouse turpentine-induced acute localized inflammation model after 20 mins to 24 hrs by SPEC-CT analysis (reference value: 2.0 +/- 0.6 %ID/g); format: ADME, organism-based; conditions: in vivo
[24] = Plasma protein binding in iv dosed C57Bl/6JRccHsd mouse measured at 20 mins; format: ADME, organism-based; conditions: read-out: PPB (converted); summary of the method: as §3
[25] = Fraction unbound in iv dosed C57Bl/6JRccHsd mouse plasma measured at 160 mins; format: ADME, organism-based; summary of the method: as §2

Retention_time [1]: 7.15 min
Drug uptake [2]: 0.76 %ID
Drug uptake [3]: 42%
Drug uptake [4]: 2.1 % ID/g
Drug uptake [5]: 12.2 % ID/g
Drug uptake [6]: 0.08 % ID/g
Drug uptake [7]: 14.67 % ID/g
Drug uptake [8]: 1.44 % ID/g
Drug uptake [9]: 20.1 % ID/g
tissue uptake at 80 min [10]: 1.34 %ID/g
Stability [11]: Stable
Drug uptake [12]: 2.69 % ID/g
Drug uptake [13]: 8.5 % ID/g
Drug uptake [14]: 2.15 % ID/g
Drug uptake [15]: 4.73 % ID/g
Retention_time [16]: 4 min
Drug uptake [17]: 7.77 % ID/g
Drug uptake [18]: 4 % ID/g
fraction unbound at 80 min [19]: 0.15
Drug uptake [20]: 7.6 % ID/g
fraction unbound at 2 h, 2.5 MBq/ml [21]: 0.937
logP [22]: 2.37
Drug uptake [23]: 0.8 % ID/g
fraction unbound at 20 min [24]: 0.98
fraction unbound at 160 min [25]: 0.26
SMILES: N#C[C@@H]1CCCN1C(=O)[C@@H]1CCCN1C(=O)CCCc1ccc([123I])cc1
